The values below come from ChEMBL document CHEMBL1134525, “Novel N-(arylalkyl)indol-3-ylglyoxylylamides targeted as ligands of the benzodiazepine receptor: synthesis, biological evaluation, and molecular modeling analysis of the structure-activity relationships” (J Med Chem, 2001).

Values joined by “and” are separate entries in the source; they are usually repeats but may differ in a detail not shown here. Identical values can stand only once.

Experiment [1] deals with GABA-A receptor; anion channel. Put plainly: Inhibition of [3H]- flumazenil binding to benzodiazepine receptor in bovine brain membranes. Type of experiment: cell membranes. The essentials:
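Bovine brain membranes were freeze-thawed, washed by suspension and centrifugation in 50 mM tris-citrate pH 7.4, then used for competition binding against [3H]flumazenil. Specific binding inhibition was first measured at a fixed 10 µM. Protein was measured by the Lowry method.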

Experiment [2] addresses GABA A receptor alpha-5/beta-3/gamma-2 (Rattus norvegicus) (UniProt P18508+P19969+P63079). Put plainly: Inhibition of [3H]flumazenil binding to rat alpha-5-beta-3-gamma-2 GABA-A receptor subunits expressed in HEK293 cells at 10 uM. It counts as cell-based. A digest of the protocol: (§1)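 Membranes came from HEK293 clonal lines expressing rat GABAA subtypes, grown in MEM/EBSS with 10% FCS, 2 mM glutamine and penicillin/streptomycin at 37 °C in 5% CO2. Membranes were homogenized and centrifuged (48 000 × g, 30 min, 4 °C) in 10 mM K-phosphate pH 7.4 and resuspended with 100 mM KCl. […] Nonspecific binding was defined with 10^-5 M diazepam. Results are the mean of three determinations.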

Experiment [3] addresses GABA-A receptor; alpha-1/beta-2/gamma-2 (Rattus norvegicus, UniProt P18508+P62813+P63138). Briefly: Inhibition of [3H]flumazenil binding to rat alpha-1-beta-2-gamma-2 GABA-A receptor subunits expressed in HEK293 cells. It counts as cell-based. The essentials:
as §1

The target of experiment [4] is GABA A receptor alpha-3/beta-2/gamma-2 (Rattus norvegicus, UniProt P18508+P20236+P63138). Put plainly: Inhibition of [3H]flumazenil binding to rat alpha-3-beta-2-gamma-2 GABA-A receptor subunits expressed in HEK293 cells. Type of experiment: cell-based. A digest of the protocol:
as §1

Experiment [5] is described as follows: Ratio of Ki with out GABA and with GABA.

Chain of GABA-A receptor; alpha-1/beta-2/gamma-2 (P18508 whole entry): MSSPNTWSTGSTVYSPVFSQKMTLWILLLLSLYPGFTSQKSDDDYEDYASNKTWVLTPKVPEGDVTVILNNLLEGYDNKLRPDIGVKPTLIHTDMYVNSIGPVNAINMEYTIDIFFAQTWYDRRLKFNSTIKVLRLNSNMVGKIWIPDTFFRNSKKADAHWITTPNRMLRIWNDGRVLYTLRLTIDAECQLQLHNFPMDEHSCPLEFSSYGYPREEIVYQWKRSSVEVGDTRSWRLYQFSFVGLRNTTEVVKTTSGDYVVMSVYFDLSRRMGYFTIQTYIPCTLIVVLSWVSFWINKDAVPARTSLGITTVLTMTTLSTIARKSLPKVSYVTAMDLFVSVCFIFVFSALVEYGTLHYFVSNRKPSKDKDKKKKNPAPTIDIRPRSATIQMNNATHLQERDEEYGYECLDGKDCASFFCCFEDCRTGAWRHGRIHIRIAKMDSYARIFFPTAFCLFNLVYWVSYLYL
Chain of GABA-A receptor; alpha-1/beta-2/gamma-2 (P62813 whole entry): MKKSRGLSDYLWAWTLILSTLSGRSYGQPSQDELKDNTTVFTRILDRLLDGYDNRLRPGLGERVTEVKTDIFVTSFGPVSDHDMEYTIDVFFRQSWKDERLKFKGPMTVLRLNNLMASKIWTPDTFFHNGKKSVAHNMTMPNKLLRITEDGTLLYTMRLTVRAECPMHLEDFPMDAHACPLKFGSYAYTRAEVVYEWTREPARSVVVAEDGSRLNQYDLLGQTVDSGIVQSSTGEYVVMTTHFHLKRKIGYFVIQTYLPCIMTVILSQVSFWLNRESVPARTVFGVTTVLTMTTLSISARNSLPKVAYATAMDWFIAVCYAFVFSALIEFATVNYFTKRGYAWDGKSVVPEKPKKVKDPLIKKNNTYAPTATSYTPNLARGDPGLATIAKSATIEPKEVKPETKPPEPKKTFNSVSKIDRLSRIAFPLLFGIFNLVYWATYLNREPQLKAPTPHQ
Chain of GABA-A receptor; alpha-1/beta-2/gamma-2 (P63138 whole entry): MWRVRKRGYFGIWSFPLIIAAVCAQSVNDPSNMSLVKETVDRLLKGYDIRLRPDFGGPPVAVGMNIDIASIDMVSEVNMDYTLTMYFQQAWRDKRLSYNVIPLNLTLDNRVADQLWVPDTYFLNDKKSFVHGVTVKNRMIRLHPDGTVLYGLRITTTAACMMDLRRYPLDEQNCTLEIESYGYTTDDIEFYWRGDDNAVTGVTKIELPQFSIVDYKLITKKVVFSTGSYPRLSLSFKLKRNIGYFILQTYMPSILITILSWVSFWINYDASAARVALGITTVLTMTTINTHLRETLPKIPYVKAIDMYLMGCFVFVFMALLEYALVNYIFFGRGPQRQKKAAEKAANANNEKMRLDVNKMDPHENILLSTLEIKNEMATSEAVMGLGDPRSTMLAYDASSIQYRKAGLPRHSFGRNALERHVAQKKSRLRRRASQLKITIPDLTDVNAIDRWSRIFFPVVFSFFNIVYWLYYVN
Chain of GABA A receptor alpha-3/beta-2/gamma-2 (P18508 whole entry): as the sequence (P18508 whole entry) above
Chain of GABA A receptor alpha-3/beta-2/gamma-2 (P20236 whole entry): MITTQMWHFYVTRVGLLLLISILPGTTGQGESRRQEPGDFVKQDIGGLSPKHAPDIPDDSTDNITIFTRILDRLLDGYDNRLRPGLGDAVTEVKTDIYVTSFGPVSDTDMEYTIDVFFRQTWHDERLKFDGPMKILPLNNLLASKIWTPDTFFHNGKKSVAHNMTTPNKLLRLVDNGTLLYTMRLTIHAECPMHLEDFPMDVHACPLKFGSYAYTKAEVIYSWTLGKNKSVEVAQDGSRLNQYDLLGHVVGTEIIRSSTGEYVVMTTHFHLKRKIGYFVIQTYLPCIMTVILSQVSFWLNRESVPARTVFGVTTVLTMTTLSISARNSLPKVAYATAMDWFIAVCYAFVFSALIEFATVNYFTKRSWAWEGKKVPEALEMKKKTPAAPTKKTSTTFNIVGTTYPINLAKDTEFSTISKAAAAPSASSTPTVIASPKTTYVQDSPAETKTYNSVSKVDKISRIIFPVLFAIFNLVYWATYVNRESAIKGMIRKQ
Chain of GABA A receptor alpha-3/beta-2/gamma-2 (P63138 whole entry): as the sequence (P63138 whole entry) above

The term Ki denotes a measure of affinity in units of concentration, obtained from inhibition or displacement. The inhibition is how much of the control response was suppressed. A low value points to a response near the control. In the case of `O=C(C(=O)N1Cc2ccccc2C1)c1c[nH]c2ccccc12`, the Ki in experiment [1] came to 123 nM; in experiment [3], 224 nM; in experiment [4], 3200 nM. In addition, the inhibition in experiment [2] was 43%. In addition, in experiment [5], the Ratio is 1.06 and 1.1.
